Laboratory results as given in ChEMBL document CHEMBL3797157, “Antifungal Quinoline Alkaloids from Waltheria indica” (J Nat Prod, 2016).
Converted amounts (≈) assume the structure as drawn. The source made the active and inactive calls. The calls are words filed in the database; no cut-off is given here.

Columns and labels:
Candida albicans [1] = experiment: Antimicrobial activity against Candida albicans CAF2-1 after 24 hrs by two fold serial dilution method; type: functional; settings: CAF2-1, 24 h
Outline: (§1)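 Broth microdilution per EUCAST. Yeasts diluted to 2 × 10^5 cells/mL in YNB with 2% glucose, pH 4.6. Compound stocks 10 mg/mL in DMSO, twofold serial dilutions, 1% DMSO final. Drug-free and sterility controls included. Incubated 24 h at 34 °C. MIC is the lowest concentration giving OD450 ≤50% of the compound-free culture. For S. cerevisiae, YNB was supplemented with Complete Supplement Mixture.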

Nakaseomyces glabratus = experiment: Antimicrobial activity against Candida glabrata after 24 hrs by two fold serial dilution method; type: functional; outline: as §1
Pichia kudriavzevii = experiment: Antimicrobial activity against Candida krusei ATCC 6258 after 24 hrs by two fold serial dilution method; type: functional; settings: ATCC 6258, 24 h; outline: as §1
Candida tropicalis = experiment: Antimicrobial activity against Candida tropicalis ATCC 75 after 24 hrs by two fold serial dilution method; type: functional; settings: ATCC 75, 24 h; outline: as §1
Candida parapsilosis = experiment: Antimicrobial activity against Candida parapsilosis ATCC 22019 after 24 hrs by two fold serial dilution method; type: functional; settings: Lodderomyces parapsilosis, ATCC 22019, 24 h; outline: as §1
Saccharomyces cerevisiae = experiment: Antimicrobial activity against Saccharomyces cerevisiae BY4741 after 24 hrs by two fold serial dilution method; type: functional; settings: BY4741, 24 h; outline: as §1
Candida albicans [2] = experiment: Antibiofilm activity against Candida albicans CAF2-1 assessed as reduction in metabolic activity after 48 hrs by XTT assay; type: functional; settings: CAF2-1, 48 h
Escherichia coli = experiment: Antimicrobial activity against Escherichia coli; type: functional
Pseudomonas aeruginosa = experiment: Antimicrobial activity against Pseudomonas aeruginosa; type: functional
Staphylococcus aureus = experiment: Antimicrobial activity against Staphylococcus aureus; type: functional
HeLa = experiment: Cytotoxicity against human HeLa cells after 48 hrs by SRB assay; type: cell-based
Outline: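 Sulforhodamine B assay in HeLa cells (DMEM + 10% FBS, 37 °C, 5% CO2), seeded at 10^4 cells/well. After 24 h, cells were PBS-washed and exposed to twofold dilutions from 100 μg/mL for 48 h. A day-1 plate was fixed as baseline. OD492 growth = (treated d3 − d1)/(DMSO d3 − d1) × 100. IC50 was obtained by dose–response curve fitting.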

[3] = Selectivity index, ratio of IC50 for human HeLa cells to MIC for Candida albicans CAF2-1
Outline: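 SI = HeLa IC50 (SRB assay, 48 h) divided by the C. albicans CAF2-1 MIC (YNB pH 4.6, 24 h, 34 °C broth microdilution).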

Candida albicans [4] = experiment: Antimicrobial activity against Candida albicans CAF2-1 assessed as accumulation of dark corpuscles in nucleus at 1 ug/ml after 4 hrs by uranyl acetate/lead citrate staining based transmission electron microscopy; type: functional, organism-based
Outline: (§2)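 CAF2-1 grown in YNB pH 4.6 at 37 °C for 2 h. Compound (1 mg/mL DMSO stock) then added at 1 or 2 μg/mL. DMSO-treated and untreated controls. Samples taken at 4 and 18 h and pelleted. Prefixed in 3% glutaraldehyde–2% paraformaldehyde in 0.07 M phosphate pH 7, postfixed in 1% OsO4, ethanol-dehydrated and embedded in LR White. 0.08 μm sections stained with uranyl acetate/lead citrate and viewed by TEM.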

Candida albicans [5] = experiment: Antimicrobial activity against Candida albicans CAF2-1 assessed as punctual disruption of nuclear membrane at 2 ug/ml after 4 hrs by uranyl acetate/lead citrate staining based transmission electron microscopy; type: functional, organism-based; outline: as §2
Candida albicans [6] = experiment: Antimicrobial activity against Candida albicans CAF2-1 assessed as punctual disruption of nuclear membrane at 1 ug/ml after 4 hrs by uranyl acetate/lead citrate staining based transmission electron microscopy; type: functional, organism-based; outline: as §2
Candida albicans [7] = experiment: Antimicrobial activity against Candida albicans CAF2-1 assessed as breakage zones of plasmic membrane at 2 ug/ml after 18 hrs by uranyl acetate/lead citrate staining based transmission electron microscopy; type: functional, organism-based; outline: as §2
Candida albicans [8] = experiment: Antimicrobial activity against Candida albicans CAF2-1 assessed as breakage zones of plasmic membrane at 1 ug/ml after 18 hrs by uranyl acetate/lead citrate staining based transmission electron microscopy; type: functional, organism-based; outline: as §2
Candida albicans [9] = experiment: Antimicrobial activity against Candida albicans CAF2-1 assessed as cytoplasmic content disorganization at 2 ug/ml after 18 hrs by uranyl acetate/lead citrate staining based transmission electron microscopy; type: functional, organism-based; outline: as §2
Candida albicans [10] = experiment: Antimicrobial activity against Candida albicans CAF2-1 assessed as cytoplasmic content disorganization at 1 ug/ml after 18 hrs by uranyl acetate/lead citrate staining based transmission electron microscopy; type: functional, organism-based; outline: as §2
Candida albicans [11] = experiment: Antimicrobial activity against Candida albicans CAF2-1 assessed as accumulation of dark corpuscles in nucleus at 2 ug/ml after 4 hrs by uranyl acetate/lead citrate staining based transmission electron microscopy; type: functional, organism-based; outline: as §2

Compound	MIC (Candida albicans [1])	MIC (Nakaseomyces glabratus)	MIC (Pichia kudriavzevii)	MIC (Candida tropicalis)	MIC (Candida parapsilosis)	MIC (Saccharomyces cerevisiae)	MIC (Candida albicans [2])	MIC (Escherichia coli)	MIC (Pseudomonas aeruginosa)	MIC (Staphylococcus aureus)	IC50 (HeLa)	Selectivity Index [3]	Activity (Candida albicans [4])	Activity (Candida albicans [5])	Activity (Candida albicans [6])	Activity (Candida albicans [7])	Activity (Candida albicans [8])	Activity (Candida albicans [9])	Activity (Candida albicans [10])	Activity (Candida albicans [11])
COc1c(C)[nH]c2c(c1=O)[C@@H](CCCCCc1ccccc1)CC[C@H]2OC	32 µg/mL (≈ 86.6 µM)	> 32 µg/mL	> 32 µg/mL	> 32 µg/mL	> 32 µg/mL	> 32 µg/mL	32 µg/mL (≈ 86.6 µM)	> 32 µg/mL	> 32 µg/mL	> 32 µg/mL	11.9 µg/mL (≈ 32.2 µM)	0.4	–	–	–	–	–	–	–	–
CCCCCCCC[C@@H]1CCCc2[nH]c(C)c(OC)c(=O)c21	16 µg/mL (≈ 52.4 µM)	> 32 µg/mL	32 µg/mL (≈ 105 µM)	> 32 µg/mL	32 µg/mL (≈ 105 µM)	> 32 µg/mL	32 µg/mL (≈ 105 µM)	> 32 µg/mL	> 32 µg/mL	> 32 µg/mL	24.7 µg/mL (≈ 80.9 µM)	1.5	–	–	–	–	–	–	–	–
CCCCCCCC[C@H]1CCCc2c1c(=O)c(OC)c(C)n2OC	16 µg/mL (≈ 47.7 µM)	32 µg/mL (≈ 95.4 µM)	16 µg/mL (≈ 47.7 µM)	32 µg/mL (≈ 95.4 µM)	2 µg/mL (≈ 5.96 µM)	16 µg/mL (≈ 47.7 µM)	16 µg/mL (≈ 47.7 µM)	> 32 µg/mL	> 32 µg/mL	> 32 µg/mL	16.1 µg/mL (≈ 48 µM)	1	–	–	–	–	–	–	–	–
CCCCCCCC[C@@H]1CCCc2[nH]c(CO)c(OC)c(=O)c21	32 µg/mL (≈ 99.5 µM)	> 32 µg/mL	32 µg/mL (≈ 99.5 µM)	> 32 µg/mL	> 32 µg/mL	> 32 µg/mL	16 µg/mL (≈ 49.8 µM)	–	–	–	24.4 µg/mL (≈ 75.9 µM)	0.8	–	–	–	–	–	–	–	–
CCCCCCCC[C@H]1CCC(=O)c2[nH]c(C)c(OC)c(=O)c21	32 µg/mL (≈ 100 µM)	> 32 µg/mL	16 µg/mL (≈ 50.1 µM)	> 32 µg/mL	4 µg/mL (≈ 12.5 µM)	> 32 µg/mL	16 µg/mL (≈ 50.1 µM)	> 32 µg/mL	> 32 µg/mL	> 32 µg/mL	23.4 µg/mL (≈ 73.3 µM)	0.7	–	–	–	–	–	–	–	–
CCCCCCCC[C@H]1CC[C@@H](OC)c2[nH]c(C)c(OC)c(=O)c21	4 µg/mL (≈ 11.9 µM)	> 32 µg/mL	> 32 µg/mL	> 32 µg/mL	> 32 µg/mL	> 32 µg/mL	8 µg/mL (≈ 23.8 µM)	> 32 µg/mL	> 32 µg/mL	> 32 µg/mL	20 µg/mL (≈ 59.6 µM)	5	Active	Active	Active	Active	Active	Active	Active	Active
CCCCCCCC[C@@H]1CCCc2c1c(=O)c(OC)c(CO)n2OC	32 µg/mL (≈ 91 µM)	> 32 µg/mL	> 32 µg/mL	> 32 µg/mL	> 32 µg/mL	> 32 µg/mL	16 µg/mL (≈ 45.5 µM)	> 32 µg/mL	> 32 µg/mL	> 32 µg/mL	26.6 µg/mL (≈ 75.7 µM)	0.8	–	–	–	–	–	–	–	–
CC[C@H](C)C[C@H](C)CCCCCCCCC(=O)N[C@H]1C[C@@H](O)[C@@H](NCCN)NC(=O)[C@@H]2[C@@H](O)CCN2C(=O)[C@H]([C@H](O)CCN)NC(=O)[C@H]([C@H](O)[C@@H](O)c2ccc(O)cc2)NC(=O)[C@@H]2C[C@@H](O)CN2C(=O)[C@H]([C@@H](C)O)NC1=O [CASPOFUNGIN]	0.3 µg/mL (≈ 0.274 µM)	0.1 µg/mL (≈ 0.0915 µM)	0.1 µg/mL (≈ 0.0915 µM)	0.5 µg/mL (≈ 0.457 µM)	1 µg/mL (≈ 0.915 µM)	0.3 µg/mL (≈ 0.274 µM)	0.1 µg/mL (≈ 0.0915 µM)	–	–	–	> 100 µg/mL	>400	–	–	–	–	–	–	–	–
OC(Cn1cncn1)(Cn1cncn1)c1ccc(F)cc1F [FLUCONAZOLE]	0.5 µg/mL (≈ 1.63 µM)	> 128 µg/mL	32 µg/mL (≈ 104 µM)	4 µg/mL (≈ 13.1 µM)	4 µg/mL (≈ 13.1 µM)	16 µg/mL (≈ 52.2 µM)	> 256 µg/mL	–	–	–	> 100 µg/mL	>200	–	–	–	–	–	–	–	–
COc1c(C)n(OC)c2c(c1=O)[C@@H](CCCCCc1ccccc1)CCC2	32 µg/mL (≈ 86.6 µM)	32 µg/mL (≈ 86.6 µM)	32 µg/mL (≈ 86.6 µM)	32 µg/mL (≈ 86.6 µM)	2 µg/mL (≈ 5.41 µM)	16 µg/mL (≈ 43.3 µM)	32 µg/mL (≈ 86.6 µM)	> 32 µg/mL	> 32 µg/mL	> 32 µg/mL	9.5 µg/mL (≈ 25.7 µM)	0.3	Active	Active	Active	Active	Active	Active	Active	Active
CCCCCCCC[C@H]1CC[C@@H](O)c2[nH]c(C)c(OC)c(=O)c21	32 µg/mL (≈ 99.5 µM)	> 32 µg/mL	32 µg/mL (≈ 99.5 µM)	> 32 µg/mL	> 32 µg/mL	> 32 µg/mL	16 µg/mL (≈ 49.8 µM)	–	–	–	50 µg/mL (≈ 156 µM)	1.6	–	–	–	–	–	–	–	–
CCCCCCCCc1ccc(OC)c2[nH]c(C)c(OC)c(=O)c12	8 µg/mL (≈ 24.1 µM)	> 32 µg/mL	> 32 µg/mL	> 32 µg/mL	> 32 µg/mL	> 32 µg/mL	16 µg/mL (≈ 48.3 µM)	> 32 µg/mL	> 32 µg/mL	> 32 µg/mL	14.4 µg/mL (≈ 43.4 µM)	1.8	–	–	–	–	–	–	–	–
